Results on 1 sequence are retold here after PMC12766539 (Molecular pharmaceutics, 2022).

In assay [1] the test system is 31 clinical strains of S. aureus (5 methicillin-susceptible, 26 resistant). Nature of the assay: MIC against a panel of 31 clinical strains of S. aureus. As to conditions: ~10^5 CFU/mL, negative control. It counts as cell-based, Staphylococcus aureus. A digest of the protocol: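 Exponential-phase bacteria were diluted to ~10⁵ CFU/mL in TSB or MHB and added to serially diluted test compound (in water). Plates were incubated at 37°C for 20 h and growth was read as absorbance at 600 nm. Water-only wells served as the untreated control and medium as the blank.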

The subject of the next assay is pUC19 plasmid. Nature of the assay: DNA gel retardation experiment. It counts as binding. Particulars: two peptide concentrations (Figure S2).
For assay [2], the system named is S. aureus USA300 LAC infection. Nature of the assay: Invertebrate wax moth infection model. It counts as in vivo, Galleria mellonella. As to conditions: 64 mg/kg, 1×10^6 CFU/insect, 30 per group, 5 days. A digest of the protocol: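 Galleria mellonella larvae (~250 mg; 30 per group) were injected with test compound at 64 mg/kg in phosphate buffer 2 h before infection with S. aureus USA300 at 1×10⁶ CFU/insect. Larvae were kept at room temperature and scored live or dead daily for 5 days. Survival was compared by log-rank test.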

As for RIVQRIKDFL [RI-10], in assay [1], the “inhibitory activity at 32 μM” value is listed as “did not show any inhibitory activity”. In addition, the “DNA retardation in the well” value in the assay on pUC19 plasmid is listed as “unable to retard DNA”. In addition, the “protection of the animals from infection-caused death” value in assay [2] is reported as “did not protect the animals”.
